Assay results published in PMC10655119 (Journal of the American Chemical Society, 2023).

Assays:
Format in all cases: cell-based
[1] = system: HeLa cells; assay: Protein-CPP; conditions: 1 h; for Delivery of I into the cytosol with CPP-additive at 2.5 μM: I 5 μM + CPP-additive 2.5 μM, serum-free
[2] = system: HeLa cells; assay: Time-lapse fluorescence microscopy of Cy5-labeled CPP-additives; conditions: for Time until nucleolar mCherry signals are observed: serum-free, images at 60 s intervals
Outline: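 HeLa cells given Cy5-labeled R10 peptide additives (1 μM), with or without the hydrophobic motif, in serum-free FluoroBrite DMEM. Confocal imaging at 5 and 10 min, with line-scan profiles of Cy5 distribution. For cotreatment, NLS-mCherry-R10 cargo (5 μM) and additive were added after 60 s of baseline imaging. Frames taken every 60 s for 15 min to track nucleolar mCherry.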

[3] = system: HeLa cells; assay: Lactate dehydrogenase; conditions: 1 h
Outline: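 HeLa cells exposed to CPP-additives at 2.5, 5 or 10 μM for 1 h in serum-free FluoroBrite DMEM. Membrane integrity judged by lactate dehydrogenase released into the medium. Mean ± SE of three biological replicates.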

[4] = system: HeLa cells; assay: Mitochondrial dehydrogenase; conditions: 1 h, serum-free FluoroBrite DMEM
Outline: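 HeLa cells exposed 1 h to CPP-additive (2.5, 5 or 10 μM) in serum-free FluoroBrite DMEM, then viability read by WST-1 reduction to formazan by mitochondrial dehydrogenase. For prolonged exposure, cells coincubated 1 h with NLS-mCherry-R10 cargo plus additive, supernatant replaced with fresh culture medium, and WST-1 read after 24 h.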

[5] = HeLa, 2.5, 5 or 10 μM CPP-additive
[6] = HeLa, 2.5, 5 or 10 μM CPP-additive, three biological replicates

## O=C(O)CCCc1ccc2ccc3cccc4ccc1c2c34 [PyB, pyrenebutyrate, reference compound]
[1]; PyB 50 μM 5 min, then I 5 μM
  Uptake of I at lowered I concentration with PyB: loss of enhanced uptake of I
[1]; PyB 10 and 5 μM 5 min, then I
  Uptake of I after pretreatment with PyB at 10 μM and lower: only endosomal uptake

## TNB-Cy5-R10 [compound 22]
[2]; 1 μM peptide alone
  Line-scan profile of Cy5 fluorescence after 10 min: mainly observed within the interior of cells
[2]; 1 μM peptide alone, serum-free FluoroBrite DMEM, 37 °C, time-lapse
  Localisation of Cy5-labeled CPP-additive over time: quickly enters the cytosol
[2]; I 5 μM + Cy5-additive 1 μM
  Time until nucleolar mCherry signals are observed: 15 min

## TNB-Cy5-R10-ILFF [compound 23]
[2]; 1 μM peptide alone
  Line-scan profile of Cy5 fluorescence after 10 min: remained concentrated around the cell periphery
[2]; 23 1 μM 5 min at 37 °C, washed, time-lapse 30 min
  Time until cell-surface-associated additive is internalized into endosomes: 30 min
[2]; I 5 μM + Cy5-additive 1 μM
  Cell membrane accumulation of additive in the presence of I: persisted even after 10 min
  Time until nucleolar mCherry signals are observed: 3 min

## TNB-R10-FWF [compound 3]
[3]; HeLa, 5 μM CPP-additive
  LDH release (membrane integrity): significantly released
[4]; HeLa, 5 μM CPP-additive
  Cytotoxicity (WST1 assay): no cytotoxicity

## TNB-R10-ILIL [compound 4]
[3]; [5]
  LDH release (membrane integrity): no LDH release
[4]; [6]
  Cytotoxicity (WST1 assay): no cytotoxic effect

## TNB-R10-ILLL [compound 5]
[3]; [5]
  LDH release (membrane integrity): no LDH release
[4]; [6]
  Cytotoxicity (WST1 assay): no cytotoxic effect

## TNB-R10-Nal2 [compound 7]
[1]
  Delivery of I into the cytosol with CPP-additive at 2.5 μM: successful delivery

## TNB-R10-Nal [compound 6]
[1]
  Delivery of I into the cytosol with CPP-additive at 2.5 μM: successful delivery

## alk-Cy5-R10-ILFF [alkylated analogue]
[2]; alk-Cy5-R10-ILFF 1 μM alone or with I 5 μM, 10 min
  Membrane interaction and facilitation of protein-CPP uptake: incapable of both interacting with the cell membrane and facilitating the uptake of protein-CPPs
